# Active and inactive are the calls of the source. The rule behind the calls is not given here.
# Assays:
# [1] = system: RKO; experiment: Induction of apoptosis in human RKO cells assessed as early apoptotic cells at 25 uM after 24 hrs in presence of oxaliplatin by Annexin V/propidium iodide staining based flow cytometry (reference value: 6.33%); type: functional
# [2] = system: RKO; experiment: Cell cycle arrest in human RKO cells assessed as accumulation at S phase at 25 uM after 24 hrs in presence of oxaliplatin propidium iodide staining based flow cytometry (reference value: 4.5%); type: functional
# [3] = system: RKO; experiment: Induction of apoptosis in human RKO cells assessed as late apoptotic cells at 10 uM after 24 hrs by Annexin V/propidium iodide staining based flow cytometry (reference value: 7.42%); type: functional
# [4] = system: RKO; experiment: Induction of apoptosis in human RKO cells assessed as late apoptotic cells at 50 uM after 24 hrs by Annexin V/propidium iodide staining based flow cytometry (reference value: 7.42%); type: functional
# [5] = molecular target: Cytochrome P450 2C9 (Homo sapiens, UniProt P11712); experiment: Inhibition of CYP2C9 in human liver microsomes assessed as reduction in tolbutamide 4-hydroxylation by tandem mass spectrometry analysis; type: ADME
# Method in brief: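 Pooled human liver microsomes incubated with compound at 0–50 μM final; CYP probe activities (phenacetin O-deethylation for 1A2, tolbutamide 4-hydroxylation for 2C9, omeprazole hydroxylation for 2C19, dextromethorphan O-demethylation for 2D6) run as a cocktail incubation and quantified by tandem MS; duplicates; IC50 derived.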
# [6] = system: RKO; experiment: Cell cycle arrest in human RKO cells assessed as accumulation at sub-G1 phase at 25 uM after 24 hrs in presence of oxaliplatin propidium iodide staining based flow cytometry (reference value: 12%); type: functional
# Method in brief: (§1)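 HCT116 and RKO cells were treated with compound alone or with oxaliplatin for 24 h before harvest. Cells were stained with propidium iodide, and DNA content was analysed by flow cytometry. Cell-cycle phase populations, including sub-G1, are given as percentages.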
# [7] = AUCt in rat at 10 mg/kg, po; type: ADME, organism-based; conditions: in vivo
# Method in brief: (§2)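 Male rats given a single dose, 5 mg/kg intravenously or 10 mg/kg orally. Plasma PK parameters were reported as mean ± SD: AUCt, AUC∞, Cmax, Tmax, T1/2, CL, Vss and oral bioavailability F.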
# [8] = AUC (0 to infinity) in rat at 10 mg/kg, po; type: ADME, organism-based; design: dose 10 mg/kg, route oral, time infinity; conditions: in vivo; method in brief: as §2
# [9] = system: RKO; experiment: Induction of apoptosis in human RKO cells assessed as late apoptotic cells at 25 uM after 24 hrs by Annexin V/propidium iodide staining based flow cytometry (reference value: 7.42%); type: functional
# [10] = system: NIH3T3; experiment: Cytotoxicity against mouse NIH/3T3 cells; type: cell-based
# [11] = system: RKO; experiment: Induction of apoptosis in human RKO cells assessed as necrotic cells at 25 uM after 24 hrs by Annexin V/propidium iodide staining based flow cytometry (reference value: 0.56%); type: functional
# [12] = system: HCT-116; experiment: Induction of apoptosis in human HCT116 cells assessed as late apoptotic cells at 50 uM after 24 hrs by Annexin V/propidium iodide staining based flow cytometry (reference value: 8.36%); type: functional
# [13] = system: HCT-116; experiment: Cell cycle arrest in human HCT116 cells assessed as accumulation at sub-G1 phase at 50 uM after 24 hrs propidium iodide staining based flow cytometry (reference value: 17.8%); type: functional; method in brief: as §1
# [14] = system: HCT-116; experiment: Cell cycle arrest in human HCT116 cells assessed as accumulation at S phase at 10 uM after 24 hrs propidium iodide staining based flow cytometry (reference value: 18%); type: functional; method in brief: as §1
# [15] = system: HCT-116; experiment: Cell cycle arrest in human HCT116 cells assessed as accumulation at S phase at 25 uM after 24 hrs propidium iodide staining based flow cytometry (reference value: 18%); type: functional; method in brief: as §1
# [16] = system: HCT-116; experiment: Induction of apoptosis in human HCT116 cells assessed as early apoptotic cells at 10 uM after 24 hrs by Annexin V/propidium iodide staining based flow cytometry (reference value: 4.36%); type: functional
# [17] = system: RKO; experiment: Inhibition of colony formation in human RKO cells at 10 to 50 […] after 7 days by crystal violet staining based assay; type: functional, cell-based
# Method in brief: (§3)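 HCT116 and RKO cells seeded in 6-well plates and treated with compound for 7 days. Cells then fixed and stained with crystal violet to score colony formation.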
# [18] = system: RKO; experiment: Cell cycle arrest in human RKO cells assessed as accumulation at S phase at 25 uM after 24 hrs propidium iodide staining based flow cytometry (reference value: 19.2%); type: functional
# [19] = system: HCT-116; experiment: Cell cycle arrest in human HCT116 cells assessed as accumulation at G1/G0 phase at 50 uM after 24 hrs propidium iodide staining based flow cytometry (reference value: 42%); type: functional; method in brief: as §1
# [20] = system: HCT-116; experiment: Cell cycle arrest in human HCT116 cells assessed as accumulation at S phase at 25 uM after 24 hrs in presence of oxaliplatin propidium iodide staining based flow cytometry (reference value: 5.4%); type: functional; method in brief: as §1
# [21] = system: HCT-116; experiment: Induction of apoptosis in human HCT116 cells assessed as live cells at 10 uM after 24 hrs by Annexin V/propidium iodide staining based flow cytometry (reference value: 84.4%); type: functional
# [22] = system: HCT-116; experiment: Inhibition of colony formation in human HCT116 cells at 10 to 50 […] after 7 days by crystal violet staining based assay; type: functional, cell-based; method in brief: as §3
# [23] = system: RKO; experiment: Induction of apoptosis in human RKO cells assessed as early apoptotic cells at 10 uM after 24 hrs by Annexin V/propidium iodide staining based flow cytometry (reference value: 9.62%); type: functional
# [24] = system: RKO; experiment: Induction of apoptosis in human RKO cells assessed as necrotic cells at 10 uM after 24 hrs by Annexin V/propidium iodide staining based flow cytometry (reference value: 0.56%); type: functional
# [25] = system: RKO; experiment: Induction of apoptosis in human RKO cells assessed as live cells at 25 uM after 24 hrs in presence of oxaliplatin by Annexin V/propidium iodide staining based flow cytometry (reference value: 86.4%); type: functional
# [26] = molecular target: UDP-glucuronosyltransferase 2B7 (Homo sapiens, UniProt P16662); experiment: Inhibition of UGT2B7 in human liver microsomes assessed as reduction in naloxone 3-glucuronidation by tandem mass spectrometry analysis; type: ADME
# Method in brief: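 Pooled human liver microsomes; test compound at final 0–50 μM in a cocktail incubation with probe substrates: midazolam 1′-hydroxylation (CYP3A), SN-38 glucuronidation (UGT1A1), trifluoperazine N-glucuronidation (UGT1A4), mycophenolic acid glucuronidation (UGT1A9), naloxone 3-glucuronidation (UGT2B7). Metabolites measured by tandem MS; IC50 determined; duplicate.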
# [27] = system: HCT-116; experiment: Induction of apoptosis in human HCT116 cells assessed as late apoptotic cells at 25 uM after 24 hrs by Annexin V/propidium iodide staining based flow cytometry (reference value: 8.36%); type: functional
# [28] = molecular target: [Pyruvate dehydrogenase (acetyl-transferring)] kinase isozyme 4, mitochondrial (Homo sapiens, UniProt Q16654); experiment: Inhibition of PDK4 in HEK293T cells assessed as reduction in PDHE1alpha phosphorylation at Ser-293 residue by measuring phosphorylated PDHE1alpha level at 10 uM after 24 hrs by Western blot analysis; type: cell-based
# Method in brief: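 HEK293T cells grown in high-glucose DMEM with 10% FBS at 37 °C, 5% CO2. Medium renewed after 24 h, then cells exposed to compound for 24 h and lysed. 20 μg protein per lane Western blotted with antibodies to phospho-PDHE1α Ser232, Ser293 and Ser300 and to total PDHE1α. Band intensity quantified relative to control; triplicate.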
# [29] = system: RKO; experiment: Antiproliferative activity against human RKO cells up to 50 uM up to 72 hrs by CCK8 assay; type: functional, cell-based
# Method in brief: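 HCT116 and RKO cells were treated with compound alone or with oxaliplatin and grown for 0–72 h. Viability was read by CCK-8 colorimetry at 450 nm.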
# Cytochrome P450 2C9, sequence (P11712 whole entry): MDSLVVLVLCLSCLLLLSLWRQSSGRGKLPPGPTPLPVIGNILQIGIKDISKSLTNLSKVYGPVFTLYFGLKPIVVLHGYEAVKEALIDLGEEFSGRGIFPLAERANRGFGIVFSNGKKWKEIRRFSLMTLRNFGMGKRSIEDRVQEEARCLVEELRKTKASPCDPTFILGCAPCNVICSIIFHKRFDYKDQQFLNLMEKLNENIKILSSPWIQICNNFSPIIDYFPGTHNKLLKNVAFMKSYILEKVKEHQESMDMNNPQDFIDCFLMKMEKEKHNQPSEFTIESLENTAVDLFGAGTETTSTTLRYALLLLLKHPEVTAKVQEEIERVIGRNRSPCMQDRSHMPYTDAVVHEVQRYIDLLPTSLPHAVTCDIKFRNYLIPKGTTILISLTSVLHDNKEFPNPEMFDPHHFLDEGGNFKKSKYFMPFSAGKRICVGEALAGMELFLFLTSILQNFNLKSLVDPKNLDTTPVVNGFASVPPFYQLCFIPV
# UDP-glucuronosyltransferase 2B7, sequence (P16662 whole entry): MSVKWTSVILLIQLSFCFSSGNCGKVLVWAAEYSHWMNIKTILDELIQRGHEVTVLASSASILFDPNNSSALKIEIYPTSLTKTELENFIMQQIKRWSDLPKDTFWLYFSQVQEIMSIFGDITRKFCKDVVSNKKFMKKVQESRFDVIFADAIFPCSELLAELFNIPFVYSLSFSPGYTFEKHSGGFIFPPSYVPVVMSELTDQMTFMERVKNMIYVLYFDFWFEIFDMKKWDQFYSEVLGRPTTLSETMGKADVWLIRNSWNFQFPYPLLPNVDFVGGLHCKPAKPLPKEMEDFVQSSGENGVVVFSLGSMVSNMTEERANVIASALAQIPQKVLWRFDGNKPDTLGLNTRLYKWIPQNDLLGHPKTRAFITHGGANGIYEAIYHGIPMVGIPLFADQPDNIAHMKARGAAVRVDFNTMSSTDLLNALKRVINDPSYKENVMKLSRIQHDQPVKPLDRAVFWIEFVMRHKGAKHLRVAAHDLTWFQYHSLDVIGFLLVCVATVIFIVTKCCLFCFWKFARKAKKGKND
# [Pyruvate dehydrogenase (acetyl-transferring)] kinase isozyme 4, mitochondrial, sequence (Q16654 whole entry, looked up): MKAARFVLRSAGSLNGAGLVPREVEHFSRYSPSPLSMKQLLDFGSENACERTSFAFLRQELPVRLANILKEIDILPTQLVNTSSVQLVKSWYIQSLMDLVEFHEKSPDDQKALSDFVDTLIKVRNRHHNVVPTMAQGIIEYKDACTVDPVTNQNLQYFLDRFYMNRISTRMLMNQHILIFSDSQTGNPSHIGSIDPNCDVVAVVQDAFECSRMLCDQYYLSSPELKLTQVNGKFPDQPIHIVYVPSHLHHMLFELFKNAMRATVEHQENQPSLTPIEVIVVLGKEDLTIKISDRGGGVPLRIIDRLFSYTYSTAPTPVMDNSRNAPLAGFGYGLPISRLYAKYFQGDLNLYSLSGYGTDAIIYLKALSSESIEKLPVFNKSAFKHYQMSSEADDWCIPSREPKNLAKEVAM
smiles,measurement,setting,value
Cl.O=C1c2ccccc2C(=O)c2c1cccc2-c1cnn(C2CCNCC2)c1,Activity,[1],24.4%
same,Activity,[2],5.2%
same,Activity,[3],11.2%
same,Activity,[4],49%
same,IC50,[5],> 50 µM
same,Activity,[6],67.4%
same,AUC(0-t),[7],8920 ng·h/mL
same,AUC(0-inf),[8],18500 ng·h/mL
same,Activity,[9],39.4%
same,IC50,[10],39.6 µM
same,Activity,[11],4.61%
same,Activity,[12],54.5%
same,Activity,[13],78.2%
same,Activity,[14],29.1%
same,Activity,[15],11.4%
same,Activity,[16],2.9%
same,inhibition,[17],Active
same,Activity,[18],6%
same,Activity,[19],11.2%
same,Activity,[20],12.7%
same,Activity,[21],77.9%
same,inhibition,[22],Active
same,Activity,[23],5.2%
same,Activity,[24],0.89%
same,Activity,[25],36.8%
same,IC50,[26],> 50 µM
same,Activity,[27],23.9%
same,fold change (FC),[28],0.18
same,Activity,[29],Active

# Reference: ChEMBL document CHEMBL4330127, “Discovery of Novel Pyruvate Dehydrogenase Kinase 4 Inhibitors for Potential Oral Treatment of Metabolic Diseases” (J Med Chem, 2019)
